NF-kB neuron act: raises NF-kB expression in human neuronal cells; NF-kB reporter expression; hits give high values; fold change at 12.5 µM; 190,000 compounds, 1.6% hits; in the data active = fold change above about 3.3
Pf gamet viab: kills late stage P. falciparum gametocytes; AID 743093; inhibition, % at 10.9 µM; 150,000 compounds, 0.065% hits; P. falciparum stage V gametocytes, ATP luminescence, 24 h;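 active = inhibition above the mean plus 3 SD of compounds within the control limits, set per campaign, cut at about 38% in these data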;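 note: 0% = DMSO wells and 100% = medium only without gametocytes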
STAT3 activator: activators of IL-6 induced STAT3 signaling. U3A cells, IL-6 STAT3-luciferase reporter, luminescence; 100% = signal with IL-6 EC80 alone. AID 871. 190,000 compounds, 0.91% hits. activation (% of control), % at 5.6 µM;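 active = activation above the screen-wide mean of compound activation plus 3 SD, cut at about 130% in these data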;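 note: 0% = background luminescence of wells with medium and substrate only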
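system = STAT3-luciferase reporter U3A cells | reagent = IL-6 stimulus at 33 ng/mL final | timing = 1 h compound pre-exposure, 6 h IL-6 stimulation, 37 °C | measured by = luminescence | evaluation = % activation versus median of IL-6-stimulated wells | control set = IL-6-only wells as 100% reference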
STAT1 activator: increases IFN-gamma driven STAT1 reporter signal | NIH 3T3 STAT1-luciferase reporter, luminescence; 100% = IFN-gamma alone, no compound | activation (% of control), % at 5.5 µM | AID 932 | 200,000 compounds, 2.6% hits;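 active = activation above the screen-wide mean activation plus 3 SD, cut at about 130% in these data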;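 note: raw ratio to IFN-gamma control signal so 100% means no change and 0% no light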
APP 5'UTR act: activates APP 5'UTR luciferase reporter | AID 1276 | activation, % at 2 µM | 190,000 compounds, 1% hits | SH-SY5Y APP 5'UTR luciferase reporter, luminescence; zero percent = DMSO vehicle wells;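 active = activation above a set limit, based on mean plus 3 SD of controls, cut at about 140% in these data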
STAT1 blocker: reduces IFN-gamma driven STAT1 reporter signal | 200,000 compounds, 0.35% hits | NIH 3T3 STAT1-luciferase reporter, luminescence | inhibition, % at 5.5 µM;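 active = inhibition above a set limit, the mean inhibition across all tested compounds plus 3 SD, cut at about 34% in these data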;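 note: 0% = IFN-gamma with DMSO and 100% = IFN-gamma with 300 µM nifuroxazide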
* marks the source's active call; other numbers are inactive results; nt = not tested or not shown. Shown are actives, neighbours in structure and some others; about 3.9% of the full set was active somewhere.

SMILES	NF-kB neuron act	Pf gamet viab	STAT3 activator	STAT1 activator	APP 5'UTR act	STAT1 blocker
COc1ccc(OC)c(/C=C2\SC(=S)N(Cc3cccnc3)C2=O)c1	3.9*	-84	95	100	-13	0
Cc1cccc2sc(N(CCN(C)C)C(=O)/C=C/c3cccs3)nc12	1.4	nt	104	99	-1	2
Nc1c(C(=O)N2CCOCC2)sc2nc3c(cc12)CCC3	3.4*	11	90	122	109	-26
CC1CCCN(c2ccc(C(=O)Nc3cccnc3)cc2[N+](=O)[O-])C1 (stereo not given)	1.5	-14	101	115	22	-16
CC(=O)Nc1sc(C)c(C)c1CN1CCN(Cc2ccccc2)CC1	1	-2	107	97	4	4
C/C(=N/Oc1nc(C)cc(C)n1)c1ccc(Br)cc1	1.1	6	83	105	-4	-10
CC(C)(C)NC(=O)CSc1nc2cccnc2n1C1CCCCC1	nt	-24	nt	nt	nt	nt
COc1ccc(CCNC(=O)COC(=O)COc2ccc(C#N)cc2)cc1	1.1	14	97	103	1	-5
Oc1ccc(-c2csc(NCc3ccco3)n2)cc1	3.7*	nt	97	114	24	-16
O=c1c2cc(-c3ccccc3)sc2nc2n1CCC2	4.2*	-4	69	139*	187*	-47
O=C(NC(=S)Nc1nc2c(s1)CSc1ccccc1-2)c1ccccc1	1.2	12	167*	87	-5	15
CC(=O)/C(N=Nc1ccc2c(c1)OCO2)=C(\C)O	1.1	1	108	138*	37	-43
O=C(NC1CCC(=O)N(CCOc2ccccc2)CC1)OCc1ccccc1 (stereo not given)	nt	-7	nt	nt	nt	nt
Cc1ccc(-c2csc(NC(=S)NC(=O)c3cccs3)n2)cc1	1.1	13	108	106	-3	-7
N/C(=N\OC(=O)c1ccco1)c1ccccc1	2.2	nt	89	143*	142*	-50
Cc1ccc(C(=O)NC2CC3CCCC(C2)N3C(=S)NCc2ccco2)cc1 (stereo not given)	1.1	nt	106	100	5	-2
O=C(Nc1ccccc1)OCCOc1ccc(Br)cc1	nt	5	nt	nt	nt	nt
Clc1ccc(-c2nc3n(n2)Cc2ccccc2-3)cc1	6.1*	nt	96	150*	139*	-42
O=C1C(Nc2ccccc2)=C(NS(=O)(=O)c2ccccc2)C(=O)c2ccccc21	0.86	4	134*	96	-10	4
CC(=O)c1cccc(NS(=O)(=O)c2ccc(N/C=C\C(=O)c3ccc(C)cc3)cc2)c1	1	-12	70	87	4	14
CN(C)c1ccc(CC(=O)c2nc3ccccc3s2)cc1	1.2	-7	113	134*	92	-37
O=C(NCCc1ccccc1)C(=O)Nc1ccc2c(c1)OCCO2	2.1	4	103	115	38	-18
CN1C(=C2C(=O)OC(C)(C)OC2=O)Sc2ccccc21	1.6	-8	95	130*	30	-33
CC(C)NC(=O)c1cc(-c2ccc(Br)cc2)on1	4.9*	9	93	150*	115	-55
CCC(=O)Nc1ccc(OCc2nc3ccccc3s2)cc1	4.2*	nt	132	134*	216*	-36
SMILES	NF-kB neuron act	Pf gamet viab	STAT3 activator	STAT1 activator	APP 5'UTR act	STAT1 blocker
CC(Cc1ccccc1)NC(=O)c1ccc([N+](=O)[O-])cc1 (stereo not given)	3.1	nt	109	143*	104	-48
CCC(C(=O)Nc1ccsc1C(=O)OC)c1ccccc1 (stereo not given)	0.96	-6	98	96	1	1
COc1ccccc1OCCNC(=O)c1cc(F)c(F)cc1Cl	1.6	1	110	105	25	-3
COc1c(OC(C)=O)ccc(/C=C/c2ccc3ccccc3n2)c1[N+](=O)[O-]	1.1	nt	105	99	136*	1
Cc1cc(C)n2c(SC/C(O)=C(\C#N)c3nc4ccccc4[nH]3)nnc2n1	1.2	20	107	102	5	-2
Cc1ccc(Nc2nc(C)cs2)cc1	0.94	3	85	130*	199*	-35
O=C(CNCc1ccccc1Cl)Nc1ccc2c(c1)OCCO2	nt	9	nt	nt	nt	nt
Cc1nc(NCc2ccco2)c2c(C)c(C)sc2n1	1.3	-7	139*	193*	-4	-72
Clc1ccc(-c2nc3ccccn3c2CN2CCCCC2)cc1	0.75	-32	66	93	20	6
CCOc1c2ccc(C(=O)NCCc3cccs3)cc2nn1CC	3	-9	104	144*	81	-49
O=C(CNC(=O)c1ccc([N+](=O)[O-])cc1)c1ccccc1	1.7	nt	99	134*	76	-38
COc1ccc2nc(SCC(=O)Nc3nccs3)[nH]c2c1	1.2	7	92	107	3	-10
O=C(Nc1nccs1)c1ccc(-c2ccc(F)cc2)o1	3.1	nt	86	129*	157*	-33
COc1cc(/C=N/O)ccc1OCc1ccc(C(=O)O)cc1	3.4*	nt	9	13	-82	93*
Cc1ccc(C(=O)Nc2nc3ccc(S(C)(=O)=O)cc3s2)s1	2.5	14	92	146*	33	-50
Cc1ccc(C(=O)C2=C(O)C(=O)N(Cc3ccccc3)C2c2cccnc2)o1 (stereo not given)	0.83	nt	94	66	5	37*
Cc1ccc(-n2nnc(-c3cc4ccccc4nc3Cl)n2)cc1	1.7	nt	nt	90	5	12
O=C(OCC(=O)c1ccc[nH]1)c1ccccc1	1.7	5	104	138*	2	-42
CC1CC(CN)CC(CO)C1 (stereo not given)	0.93	-6	103	107	-7	-9
COc1ccc(Cl)cc1NC(=S)NNC(=O)c1cccs1	0.97	8	101	104	15	-5
Fc1ccc(NC(=S)Nc2nccs2)cc1	9.1*	-2	86	110	71	-11
CN(CCC#N)CC(=O)Nc1ccc(S(N)(=O)=O)cc1	1.2	-13	106	94	-5	4
Cc1ccc([N+](=O)[O-])cc1N/C=C/C(=O)c1ccco1	1.2	5	134*	111	23	-12
Cn1c(Sc2ccc(Br)cc2)c(C=O)c2ccccc21	0.76	nt	157*	87	2	16
COc1ccc(NC(=O)c2c(N)cnn2C)cc1	nt	2	nt	nt	nt	nt
SMILES	NF-kB neuron act	Pf gamet viab	STAT3 activator	STAT1 activator	APP 5'UTR act	STAT1 blocker
CCCc1nc2c(=O)n(C)c(=O)nc-2n(C)n1	nt	nt	20	16	-30	93*
C=CCN1N=C(/C=C/c2ccc(C)cc2)CCC1=O	2.1	-2	102	137*	44	-39
COc1ccc(Nc2nnc(SCC(=O)Nc3ccc4[nH]c(=O)[nH]c4c3)s2)cc1	1.1	11	94	94	-9	4
CCC(NC(=O)Nc1nnc(C(F)(F)F)s1)(C(F)(F)F)C(F)(F)F	0.7	nt	21	44	2	61*
O=C1C(C=NCc2cccnc2)=C(O)c2ccccc21	2.8	-42	103	130*	15	-33
O=C(c1ccc(-c2ccc(Cl)cc2Cl)o1)N1CCOCC1	3	8	101	138*	80	-42
CC(=O)Nc1ccc(S(=O)(=O)Nc2nc3ccccc3nc2Nc2cccc(O)c2)cc1	nt	14	nt	nt	nt	nt
Cc1ncoc1C(=O)Nc1cccc(Cl)c1	1.6	nt	103	128	15	-31

High-throughput results (PubChem)
